# Published values gathered from unrelated publications.
# Each line is one published result; the experiments were not run side by side. pKi: −log10 of the molar value.
# Liver carboxylesterase: Liver carboxylesterase (Sus scrofa, UniProt Q29550)
# ADORA3: Adenosine receptor A3 (ADORA3, Homo sapiens, UniProt P0DMS8)
# DRD2: D(2) dopamine receptor (DRD2, Homo sapiens, UniProt P14416)
# MC1R: Melanocyte-stimulating hormone receptor (MC1R, Homo sapiens, UniProt Q01726)
SMILES,target,read-out,mode,method,pH,notes,pKi
CCCCC[C@H](O)/C=C/[C@H]1[C@H](O)CC(=O)[C@@H]1CCCCCCC(=O)O,Liver carboxylesterase,enzyme activity,inhibitor,HPLC,,,< 4.55
OC[C@H]1OC(O)[C@H](O)[C@@H](O)[C@H]1O (stereo partly shown),"Alpha-galactosidase A (GLA, Homo sapiens, UniProt P06280)",enzyme activity,inhibitor,,,,1.80
CNC(=O)[C@@]12C[C@@H]1[C@@H](n1cnc3c(NCc4cn(-c5ccc(F)c(N)c5)nn4)nc(Cl)nc31)[C@H](O)[C@@H]2O,ADORA3,ligand displacement,,radioligand,,cell membranes,7.65
CCCC(C)N1CCCn2c1nc1c2c(=O)n(C)c(=O)n1C (stereo not shown),ADORA3,ligand displacement,,radioligand,,cell membranes,< 5.00
O=C1c2ccccc2CCN1CCCCN1CCN(c2cccc(Cl)c2Cl)CC1,"5-hydroxytryptamine receptor 1E (HTR1E, Homo sapiens, UniProt P28566)",ligand displacement,,radioligand,,,5.46
c1ccc(CCC2=NCCN2CCc2ccccc2)cc1,DRD2,ligand displacement,,radioligand,,,< 5.00
CC(C)CCCC(C)N1CCCn2c1nc1c2c(=O)n(C)c(=O)n1C (stereo not shown),ADORA3,ligand displacement,,radioligand,,cell membranes,5.59
CC[C@H](C)[C@H](NC(=O)CN)C(=O)N[C@H](C(=O)N[C@@H](CC(N)=O)C(=O)N[C@H](C(=O)N[C@@H](CC(C)C)C(=O)N[C@@H](CCC(N)=O)C(=O)N[C@@H](CCCCN)C(=O)N[C@@H](Cc1ccc(O)cc1)C(=O)N[C@@H](Cc1ccc(O)cc1)C(=O)N[C@@H](CO)C(=O)N[C@@H](CCCNC(=N)N)C(=O)N[C@H](C(=O)N[C@@H](CCCNC(=N)N)C(=O)NCC(=O)NCC(=O)N[C@@H](CCCNC(=N)N)C(=O)N[C@@H](CO)C(=O)N[C@@H](C)C(=O)N[C@H](C(=O)N[C@@H](CC(C)C)C(=O)N[C@@H](CO)C(=O)N[C@H]1CSSC[C@@H](C(=O)N[C@@H](CCCNC(=N)N)C(=O)N[C@@H](CCCNC(=N)N)C(=O)N[C@@H](CCCCN)C(=O)N[C@@H](CCCCN)C(N)=O)NC(=O)[C@H](CO)NC(=O)[C@H](CCCCN)NC(=O)[C@H](CCCNC(=N)N)NC(=O)CNC(=O)[C@H](CCCNC(=N)N)NC(=O)[C@H]([C@@H](C)O)NC(=O)[C@H](CO)NC(=O)[C@H](CO)NC(=O)[C@H](CCCCN)NC(=O)CNC(=O)[C@H]([C@@H](C)CC)NC(=O)[C@H](CCC(N)=O)NC(=O)[C@H](CCC(=O)O)NC(=O)[C@H](CCC(=O)O)NC(=O)[C@H](CCCCN)NC(=O)[C@@H]2CCCN2C(=O)[C@H](CC(C)C)NC1=O)C(C)C)C(C)C)[C@@H](C)O)[C@@H](C)CC,MC1R,ligand displacement in cells,,,,,6.70
CCCC[C@H](NC(=O)[C@H](CO)NC(=O)[C@H](Cc1ccc(O)cc1)NC(=O)[C@H](CO)NC(C)=O)C(=O)N[C@@H](CCC(=O)O)C(=O)N[C@@H](Cc1c[nH]cn1)C(=O)N[C@@H](C)C(=O)N[C@@H](CCCNC(=N)N)C(=O)N[C@@H](Cc1c[nH]c2ccccc12)C(=O)NCC(=O)N[C@@H](CCCCN)C(=O)N1CCC[C@H]1C(=O)N[C@H](C(=O)NCC(=O)N[C@@H](CCCCN)C(=O)N[C@@H](CCCCN)C(=O)N[C@@H](CCCNC(=N)N)C(N)=O)C(C)C,MC1R,ligand displacement in cells,,radioligand,,,7.42
C=CCN1CCCn2c1nc1c2c(=O)n(C)c(=O)n1C,ADORA3,ligand displacement,,radioligand,,cell membranes,< 5.00
CCNC(=O)[C@H]1O[C@@H](n2cnc3c(N)nc(NN=C[C@H]4CCC=CO4)nc32)[C@H](O)[C@@H]1O,ADORA3,ligand displacement,,radioligand,,,8.35
CCCCCC(C)N1CCCn2c1nc1c2c(=O)n(C)c(=O)n1C (stereo not shown),ADORA3,ligand displacement,,radioligand,,cell membranes,< 5.00
COc1ccc2c(c1)C(=O)N(CCN1CCN(c3ccccc3OC)CC1)C2,DRD2,ligand displacement,,radioligand,,,5.78
CC(C)CN1CCCn2c1nc1c2c(=O)n(C)c(=O)n1C,ADORA3,ligand displacement,,radioligand,,cell membranes,< 5.00
NCCCC[C@H](NC(=O)[C@@H]1CCCN1C(=O)[C@@H]1CSSC[C@H](NC(=O)CNC(=O)CNC(=O)CN)C(=O)N[C@@H](Cc2ccc(O)cc2)C(=O)N[C@@H](Cc2ccccc2)C(=O)N[C@@H](CCC(N)=O)C(=O)N[C@@H](CC(N)=O)C(=O)N1)C(=O)NCC(N)=O,"Vasopressin V2 receptor (AVPR2, Homo sapiens, UniProt P30518)",ligand displacement,,radioligand,,cell membranes,5.16
CCCCC[C@H](O)/C=C/[C@H]1C=CC(=O)[C@@H]1C/C=C\CCCC(=O)O,Liver carboxylesterase,enzyme activity,inhibitor,HPLC,pH 7.4,,4.92
CCn1c(-c2nc3cc(C(=O)N4CCC[C@@H](N)C4)cc(OC)c3n2C)cc2cccnc21,"Protein-arginine deiminase type-2 (PADI2, Homo sapiens, UniProt Q9Y2J8)",enzyme activity,inhibitor,,,,2.80
CC(C)N1CCCn2c1nc1c2c(=O)n(C)c(=O)n1C,ADORA3,ligand displacement,,radioligand,,cell membranes,< 5.00
CCCCC[C@H](O)/C=C/[C@H]1[C@H](O)CC(=O)[C@@H]1C/C=C\CCCC(=O)O,Liver carboxylesterase,enzyme activity,inhibitor,HPLC,pH 7.4,,< 4.55
